proKLK7 act – activators of human kallikrein-7 zymogen; P49862; purified proKLK7, EDANS-DABCYL substrate fluorescence; 100% is mature enzyme control, 0% vehicle; activation, % at 7 µM; 370,000 compounds, 0.9% hits;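 active = activation above the mean of all tested compounds plus 3 SD, computed per campaign excluding outliers beyond control limits, cut at about 13% in these data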
MT1-MMP act inh – MT1-MMP (human) activation inhibition; 360,000 compounds, 0.061% hits; GFP/RFP ratio change, % at 20 µM; AID 651647; HT1080 RFP-PRO-GFP cells, GFP/RFP ratio fluorescence, overnight; percent of plate control window, DMSO zero; P50281;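 active = GFP/RFP ratio change of at least 30% with cell ATP level not reduced by more than half and red fluorescence within 50% of control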
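Compound: 20 µM single dose, 1% DMSO / System: HT1080 RFP-PRO-GFP cells / Controls: DMSO and RFP-L50D-GFP cell wells / Read-out basis: GFP/RFP fluorescence ratio / Schedule: overnight compound exposure at 37 °C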
SKN-1 inh – blocks SKN-1 activity in C. elegans; C. elegans VP596 Pgst-4::GFP/RFP ratio, acrylamide-induced, 24 h; inhibition, % at 21.8 µM; 360,000 compounds, 0.49% hits; AID 624304;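 active = interference check ratio from 0.5 to 1.5 plus GFP to RFP signal ratio inhibition reaching or exceeding a fixed threshold, cut at about 30% in these data, passing the limit was not always enough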
Tn6 DDE FP – inhibitors of Tn6 peptide binding to human fibrin DD(E) | P02675 | Fibrin DD(E) TRITC-Tn6 fluorescence polarization displacement | inhibition, % at 8.3 µM | 370,000 compounds, 0.21% hits;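 active = inhibition above a per-campaign cutoff: mean of compounds within control limits plus 3 SD, cut at about 15% in these data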
Target sequence (P02675 whole entry, looked up): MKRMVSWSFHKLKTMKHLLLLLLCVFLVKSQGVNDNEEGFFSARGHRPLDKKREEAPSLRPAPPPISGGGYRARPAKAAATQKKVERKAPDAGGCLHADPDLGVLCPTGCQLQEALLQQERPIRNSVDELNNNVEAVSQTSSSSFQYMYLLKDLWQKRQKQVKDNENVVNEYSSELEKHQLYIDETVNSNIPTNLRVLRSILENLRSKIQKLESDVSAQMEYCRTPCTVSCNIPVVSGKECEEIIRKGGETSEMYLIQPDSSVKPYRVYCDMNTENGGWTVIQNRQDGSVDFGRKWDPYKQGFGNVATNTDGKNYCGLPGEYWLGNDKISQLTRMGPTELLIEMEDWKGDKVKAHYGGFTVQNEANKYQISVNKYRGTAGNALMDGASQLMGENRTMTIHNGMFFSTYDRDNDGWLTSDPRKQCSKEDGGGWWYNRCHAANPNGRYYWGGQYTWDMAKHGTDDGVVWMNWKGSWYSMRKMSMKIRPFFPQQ
Tn7 DDE FP – inhibitors of Tn7 peptide binding to human fibrin DD(E); 370,000 compounds, 0.13% hits; P02675; inhibition, % at 8.3 µM; AID 720508; FP displacement of FITC-Tn7 peptide from fibrin DD(E); 0% = median of compound wells per plate;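 active = inhibition above the mean of compounds falling within the control limits plus 3 SD of them, cut at about 14% in these data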
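assay system = human clot-derived fibrin DD(E) complex | quantity = Fibrin-DD(E) at 2 µM final | timing = 10 min preincubation, 3 h with tracer, room temperature | signal = fluorescence polarization | measure = percent inhibition | benchmarks = high control wells with 10 µM unlabelled Aha-Tn7 peptide (full inhibition) | replicates = singlicate testing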
Neddyl block – cullin neddylation inhibition. AID 651699. P61081+Q13564. calls only at 25 µM. 360,000 compounds, 0.58% hits. TR-FRET cullin neddylation, biochemical; in the data active = inhibition above about 36%
KLK7 act conf – confirmation of human kallikrein-7 zymogen activators. shares compounds with proKLK7 act. purified proKLK7, EDANS-DABCYL substrate fluorescence; scaled: vehicle 0, mature enzyme 100. activation, % at 7 µM. 3,200 compounds, 68% hits;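 active = activation, as change over the incubation, above the mean of all tested compounds plus 3 SD, cut at about 13% in these data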
EDANS-DABCYL int – optically interferes with EDANS-DABCYL signal, flagging KLK7 hits | EDANS-DABCYL substrate fluorescence interference, no enzyme, 4 h; solvent 0%, active enzyme control 100% | 3,200 compounds, 80% hits | activation, % at 7 µM | shares compounds with proKLK7 act;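 active = activation above the all-compound mean plus 3 SD, ignoring values outside control-based bounds, cut at about 4.8% in these data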;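 also: value is the 4 h activation minus the activation read at time zero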
K7 EDANS ctr – counter-screen for kallikrein-7 activators: EDANS-DABCYL interference, dose response; EDANS-DABCYL peptide fluorescence interference, no enzyme; 250 compounds, 20% hits; EC50, µM; AID 720493; shares compounds with proKLK7 act;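 active = compounds that raise the fluorescence signal in this interference counterscreen, with EC50 at or below 10 µM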;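 also: intact quenched peptide substrate alone read at 355 nm excitation and 520 nm emission; signal is fluorescence gain from T0 to T4 after four hours at room temperature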
Hits are given with their value; – = inactive; · = not tested or not shown. This is a sample that favours compounds with a hit; in the whole collection about 2.2% have one here.

SMILES	proKLK7 act	MT1-MMP act inh	SKN-1 inh	Tn6 DDE FP	Tn7 DDE FP	Neddyl block	KLK7 act conf	EDANS-DABCYL int	others
COc1ccc(Cl)cc1C(=O)Nc1ccccc1N1CCN(C)CC1	–	–	–	–	–	–	·	·
CCCCN(C)CCn1c(=S)[nH]c2ccc(N3CCOCC3)cc2c1=O	68	–	–	–	–	·	–	–
CCCN(CCC)CCNC(=O)CCC(=O)Nc1ccc2nc(N3CCOCC3)cc(C)c2c1	57.4	–	–	–	–	·	153.1	144.1
CCc1cc2c(NCC(=O)O)ncnc2s1	–	–	–	–	–	–	·	·
O=C(N1CCCCCC1)N1CCN(S(=O)(=O)c2cccc([N+](=O)[O-])c2)CC1	–	–	–	–	–	–	·	·
Cc1c(O)ccc2cc(S(=O)(=O)c3ccccc3)c(=O)oc12	45.1	–	–	–	–	·	70.0	72.5
COc1ccc(C(=O)CC2OC(=O)c3c2ccc(OC)c3OC)cc1 (stereo not drawn)	54.7	–	–	–	–	–	59.1	78.9
O=c1c2cc(N3CCOCC3)ccc2[nH]c(=S)n1CCc1ccccc1	–	–	–	–	–	·	·	·
Cc1cc(=O)[nH]c(SCc2ccccc2)n1	–	–	–	–	–	–	·	·
COc1ccc(CC(=O)NCC(=O)NC(Cc2ccccc2)C(=O)O)cc1 (stereo not drawn)	–	–	–	–	–	–	·	·
O=C(NCc1ccco1)c1cc2ccc(O)cc2oc1=O	49	–	–	–	–	·	58	71
O=C(Nc1ccc(O)c(C(=O)O)c1)Oc1ccccc1	25.8	–	–	–	–	·	30.2	28.0
C/C(CCc1ccco1)=N\NC(=O)CNc1cccc2ccccc12	33.1	–	–	–	–	–	–	6.1
COc1cccc(CN2C(=O)c3cccc(N)c3C2=O)c1	15	–	–	–	–	·	76	79
COc1cc(OC)c2c(C)c(Cl)c(=O)oc2c1	14.9	–	–	–	–	–	78.2	71.7
CC[C@@H](C)[C@H](NC(=O)CNC(=O)Cc1c(C)c2c(cc(C)c3c(C)coc32)oc1=O)C(=O)O	24.4	–	–	–	–	·	–	–
Cc1cc(CN(C)C(=O)CC2C(=O)NCCN2Cc2ccc(F)c(F)c2)on1 (stereo not drawn)	–	–	–	–	–	–	·	·
O=C(COc1ccc(Br)cc1)N1CCN(c2ccccc2)CC1	–	–	–	–	–	–	·	·
CC(C)N(C(=O)[C@H]1C[C@H](CC(=O)NC(C)(C)C)C(=O)N2CCc3c([nH]c4cc(-c5ccco5)ccc34)[C@]12C)C(C)C	20.4	–	–	–	–	·	–	19.6
O=C(Nc1ccc2oc(=O)c(C(=O)O)cc2c1)Oc1ccccc1	100.0	–	–	–	–	·	187.3	181.5
COC(=O)C(C)Oc1ccc2c3c(c(=O)oc2c1)CCCCC3 (stereo not drawn)	25	–	–	–	–	·	–	–
CC(C)(C)S(=O)N1Cc2cc(C(=O)NCc3ccc4c(c3)OCO4)nc(-c3cccc(-c4cc5ccccc5o4)c3)c2[C@@H]1CCO (stereo partly drawn)	–	–	–	–	–	–	·	·
Cc1cc(=O)n2c3c(c4c(cc13)c(CN(C)C)cc(=O)n4C)OC2	29.9	–	–	–	–	·	14.9	17.1
Cc1ccc(C(=O)N/N=C/c2ccc(-c3cccc(Cl)c3)o2)cn1	–	–	–	–	–	–	·	·
CCc1cc(=O)[nH]c(SCCc2ccccc2)n1	·	–	–	·	·	–	·	·
SMILES	proKLK7 act	MT1-MMP act inh	SKN-1 inh	Tn6 DDE FP	Tn7 DDE FP	Neddyl block	KLK7 act conf	EDANS-DABCYL int	others
CC(=O)Oc1ccc2c(=O)c(N3C(=O)c4ccccc4C3=O)c(C)oc2c1	150.7	–	–	–	–	–	166.4	164.2
Cc1c(C(=O)NCCN(C)C)n(C)c(=O)c2ccccc12	–	–	–	–	–	–	·	·
CCCCN(C)CCNC(=O)c1cc2c(=O)[nH]c3ccccc3c2n1C	–	–	–	–	–	–	·	·
COc1cccc(NC(=O)CCCn2nc(C)c3c(C)n(-c4ccccc4)nc3c2=O)c1	–	–	–	–	–	–	·	·
Cc1oc2c(C)c(O)ccc2c(=O)c1N1C(=O)c2ccccc2C1=O	68.8	–	–	–	–	–	99.3	103.4
O=C(O)c1ccc(NC(=O)c2cccc(S(=O)(=O)Nc3ccc(C(=O)O)cc3)c2)cc1	–	–	–	–	–	–	·	·
CC(C)CC(NC(=O)OC(C)(C)C)c1cn([C@@H](Cc2cc3ccccc3[nH]2)C(=O)N2CCN(C(=O)OC(C)(C)C)CC2)nn1 (stereo partly drawn)	–	–	–	–	–	–	·	·
Nc1ccc(C#Cc2ccccc2)cc1	–	–	–	–	–	–	·	·
Cc1ccc(Nc2nc(N)nc(CSc3ncccn3)n2)cc1	–	–	–	–	–	–	·	·
Cc1coc2c1c(C)cc1oc(=O)c(CC(=O)NCCCN3CCCC3=O)c(C)c12	23.0	–	–	–	–	·	–	–
Cc1c(Cl)c(=O)oc2cc(OCC(=O)N3CCCC(C)C3)ccc12 (stereo not drawn)	45.0	–	–	–	–	·	70.4	68.7
Cc1nn(-c2ccccc2)c(C)c1CN(C)C(=O)c1ccc(S(=O)(=O)NCc2ccco2)cc1	–	–	–	–	–	–	·	·
CSCCC(NC(C)=O)C(=O)Oc1ccc2c3c(c(=O)oc2c1)CCCC3 (stereo not drawn)	53	–	–	–	–	·	61	66
Nc1nc2nc(-c3ccc(F)cc3)cc(C(F)(F)F)n2n1	23.7	–	–	–	–	·	17.3	15.7
O=c1c2cc(N3CCOCC3)ccc2[nH]c(=S)n1Cc1ccccn1	80	–	–	–	–	·	21	20
CSc1c2c([nH]c(=O)c1C#N)-c1ccccc1CC2	–	–	–	–	–	·	·	·
O=C(CN(C(=O)CCC(=O)Nc1nccs1)c1ccccc1F)NCCc1ccccc1	–	–	–	–	–	–	·	·
CCc1c(O)nc(SCC(=O)Nc2ccc(OC)cc2)n(C2CCCCC2)c1=O	–	–	–	–	–	–	·	·
Cn1ncc2c(Nc3ccccc3Cl)nc(Cl)nc21	–	–	–	–	–	–	·	·

Screening results as filed in PubChem.
